# Experimental data gathered from unrelated publications.
# Protocols differ between the studies behind these lines. pIC50: −log10 of the molar value.
# Read-out: DPPH scavenging
Compound,assay,setting,endpoint,value
CCOC(=O)C1=C(CCl)NC(=O)NC1c1ccccc1 (centres unmarked),,,pIC50,3.68
CCCCCCCCCCCCCCCC1NCCc2cc(O)c(O)cc21 (centres unmarked),absorbance,"30 min, dark",pIC50,4.43
CCCCCCCCCCCCCCCCCCc1ccc(O)cc1,,,pIC50,3.69
O=C(O[C@@H]1COC(=O)c2cc(O)c(O)c(O)c2-c2c(cc(O)c(O)c2O)C(=O)O[C@H]1[C@@H]1OC(=O)c2cc(O)c(O)c(O)c2-c2c(O)c(O)c(O)c3c2C(=O)O[C@H]1[C@@H]3O)c1cc(O)c(O)c(O)c1,absorbance,,IC50,5.37 µg/mL
COc1cccc(C2NCCc3cc(O)c(O)cc32)c1O (centres unmarked),absorbance,"30 min, dark",pIC50,5.19
CCOC(=O)C1=C(CSC2=NCCS2)NC(=O)NC1c1ccc(F)cc1F (centres unmarked),,,pIC50,3.86
O=c1c(O)c(-c2ccc(O)c(O)c2)oc2cc(O)cc(O)c12,,,pIC50,4.73
CCCCCC1NCCc2cc(O)c(O)cc21 (centres unmarked),absorbance,"30 min, dark",pIC50,4.20
C=C(C)[C@@H]1CC[C@]2(C)CC[C@]3(C)[C@H](CC[C@@H]4[C@@]5(C)CC[C@H](O)C(C)(C)[C@@H]5CC[C@]43C)[C@@H]12,absorbance,,IC50,18.6 µg/mL
Cc1ccc(NC(=O)CSc2nc3ccccc3cc2C=Nn2c(S)nnc2-c2ccccc2)cc1,,,pIC50,3.92
COc1cc(C2NCCc3cc(O)c(O)cc32)cc(OC)c1O (centres unmarked),absorbance,"30 min, dark",pIC50,4.95
CCOC(=O)C1=C(CCl)NC(=O)NC1c1cccc(F)c1 (centres unmarked),,,pIC50,3.75
CCCCCCCCCCC1NCCc2cc(O)c(O)cc21 (centres unmarked),absorbance,"30 min, dark",pIC50,4.22
CCOC(=O)C1=C(CCl)NC(=O)NC1c1cccc(OC)c1 (centres unmarked),,,pIC50,4.06
Cc1ccccc1NC(=O)CSc1nc2ccccc2cc1C=Nn1c(S)nnc1-c1ccccc1,,,pIC50,3.88
CCOC(=O)C1=C(CSC2=NCCS2)NC(=O)NC1c1ccc(OC)cc1 (centres unmarked),,,pIC50,3.86
O=C1O[C@H]([C@@H](O)CO)C(O)=C1O,absorbance,30 min,pIC50,4.05
O=C1O[C@H]([C@@H](O)CO)C(O)=C1O,absorbance,"30 min, dark",pIC50,4.51
O=C1O[C@H]([C@@H](O)CO)C(O)=C1O,,,IC50,9.1 µg/mL
CCOC(=O)C1=C(CCl)NC(=O)NC1c1cccc(Cl)c1 (centres unmarked),,,pIC50,3.98
